Sampled rows, rich in hits. Any-hit rate of the full collection: about 3.1%.
FN deposit inh = fibronectin deposition inhibition. AID 743247. inhibition, % at 12.6 µM. 350,000 compounds, 0.086% hits. AH1F fibroblasts, Alexa488-fibronectin deposition fluorescence, overnight;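 active means mean inhibition across replicates of 30% or more, regardless of how many single replicates reach that level; inconclusive means mean under 30% yet at least half of replicates reach 30%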
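Assay system: AH1F fibroblasts / Quantity: 10000 cells per well / Medium: DMEM plus 2% serum, read in PBS / Reagent: labelled fibronectin 24 nM / Dosing: single dose, pinned / Times: 1 h cell attachment, overnight exposure to compound and label / Signal: fluorescence, ex 485 nm, em 525 nm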
HIV Env fusion = inhibitors of HIV Env-mediated cell fusion; HeLa-JRFL Env/CEM21 cell fusion, luciferase; inhibition, % at 12.3 µM; 360,000 compounds, 1.1% hits; AID 651610;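 active means mean replicate inhibition score of at least 50 and every replicate individually at or above 50; inconclusive means only one of the two criteria met; inactive means mean below 50 and not all replicates reaching 50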
EWS-Fli block = inhibitors of EWS/Fli oncoprotein transcriptional activity. A673 NR0B1-luciferase reporter, viability-normalised. inhibition, % at 12.6 µM. 350,000 compounds, 0.67% hits. AID 651661;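 active means mean inhibition of at least 50% after viability correction, with every replicate also passing that limit; inconclusive means mean reaches 50% but only one of two replicates passes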;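 further: firefly luciferase signal divided by Alamar Blue viability fluorescence both relative to DMSO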
PAX8 reporter = lowers PAX8-driven luciferase in RMG-I cells | RMG-I TPO-luciferase reporter, SteadyGlo, 24 h | inhibition, % at 12.6 µM | 360,000 compounds, 1.2% hits | AID 652154;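 active means mean replicate inhibition at least 60% with every replicate also reaching 60%; inconclusive means only one of the two criteria is met; inactive means mean below 60% and not all replicates reaching 60%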;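 further: luciferase light reporting Pax8 driven TPO promoter activity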
PGC1a acetyl inh = modulators of PGC1a acetylation | U2OS PGC1a acetylation, AlphaScreen anti-acetyl-lysine; with virally co-expressed GCN5 acetyltransferase | 350,000 compounds, 0.17% hits | inhibition, % at 15.6 µM;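 active means every replicate shows inhibition of at least 40%; inconclusive means mean inhibition at least 40% but some replicate below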
FGF22 binding = shifts melting point of recombinant human FGF22 | AID 651658 | Q9HCT0 | 340,000 compounds, 1.5% hits | activity (Tm shift, normalised), % at 9.99 µM | recombinant FGF22 thermal shift, SYPRO orange fluorescence; percent of sucrose octasulfate shift, DMSO zero;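 active means mean Tm shift, scaled 0 neutral to 100 positive control, at about 1.3% or above, every replicate too, limit read from the data; inconclusive means no clear call, values can overlap the other calls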
Target sequence (Q9HCT0 whole entry, looked up): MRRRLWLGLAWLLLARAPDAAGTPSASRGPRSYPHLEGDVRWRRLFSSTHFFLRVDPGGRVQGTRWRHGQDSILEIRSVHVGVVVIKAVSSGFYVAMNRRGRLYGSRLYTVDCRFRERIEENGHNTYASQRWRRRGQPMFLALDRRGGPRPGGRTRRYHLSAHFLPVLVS
Numbers stand for hits; [ ] = remark or other dose.

What do the screens show for `CCN(CC)c1ccc(NC2=C(Cl)C(=O)c3ccccc3C2=O)cc1`?
PGC1a acetyl inh: 68

How did CO[C@H]1CN(C)C(=O)c2cc(NS(=O)(=O)c3ccccc3C)ccc2OC[C@@H](C)N(C)C[C@H]1C do in these assays?
FN deposit inh: inactive; HIV Env fusion: inactive; EWS-Fli block: inactive; PAX8 reporter: inactive; PGC1a acetyl inh: inactive; FGF22 binding: inactive

How did C[C@@H]1CN([C@@H](C)CO)C(=O)c2cc(NC(=O)Cc3ccccc3)ccc2O[C@@H](C)CCCCO[C@H]1CN(C)C do in these assays?
HIV Env fusion: inactive; EWS-Fli block: inactive; PAX8 reporter: inactive; PGC1a acetyl inh: inactive

How did Cc1cccc(N=C2NN=C(c3ccc4c(c3)OCCO4)CS2)c1 do in these assays?
EWS-Fli block: inactive; PGC1a acetyl inh: inactive; FGF22 binding: inactive

What do the screens show for `Cc1nc(C(C)N(C)Cc2nc(-c3ccc4c(c3)OCO4)no2)c(C)s1` (centres undefined)?
FN deposit inh: inactive; HIV Env fusion: inactive; EWS-Fli block: inactive; PAX8 reporter: inactive; PGC1a acetyl inh: 97; FGF22 binding: inactive

What do the screens show for `CCCNS(=O)(=O)c1ccc(CCC(=O)NCCc2ccc(OC)c(OC)c2)cc1`?
FN deposit inh: inactive; HIV Env fusion: inactive; EWS-Fli block: inactive; PAX8 reporter: inactive; PGC1a acetyl inh: inactive; FGF22 binding: 44

Results for CCCn1nnnc1NCc1ccc(SC)cc1 ?
FN deposit inh: inactive; HIV Env fusion: inactive; EWS-Fli block: inactive; PAX8 reporter: inactive; PGC1a acetyl inh: inactive; FGF22 binding: inactive

How did CC(C)NC(=O)Nc1ccc2c(c1)C(=O)N([C@H](C)CO)C[C@H](C)[C@@H](CN(C)C(=O)C1CCCCC1)OCCCC[C@@H](C)O2 do in these assays?
FN deposit inh: inactive; HIV Env fusion: inactive; EWS-Fli block: inactive; PAX8 reporter: inactive; PGC1a acetyl inh: inactive

What do the screens show for `COc1ccc(CC(=O)OCC(=O)Nc2cc(S(=O)(=O)N3CCOCC3)ccc2N2CCCC2)cc1`?
FN deposit inh: inactive; HIV Env fusion: inactive; EWS-Fli block: inactive; PAX8 reporter: inactive; PGC1a acetyl inh: inactive; FGF22 binding: 43

Results for C[C@@H]1CN([C@H](C)CO)C(=O)c2cccc(N(C)C)c2O[C@H]1CN(C)Cc1ccc(Cl)c(Cl)c1 ?
FN deposit inh: inactive; HIV Env fusion: inactive; EWS-Fli block: inactive; PAX8 reporter: inactive; PGC1a acetyl inh: inactive; FGF22 binding: inactive

Results for CCCn1c(C)cc(C(=O)COc2ncnc3sccc23)c1C ?
EWS-Fli block: inactive; PGC1a acetyl inh: inactive; FGF22 binding: inactive

How did COc1ccc2c3c(n(C)c2c1)[C@@H](CO)N(C(=O)CN1CCOCC1)CC31CN(Cc2ccncc2)C1 do in these assays?
HIV Env fusion: inactive; EWS-Fli block: inactive; FGF22 binding: inactive

Results for CC(=NNC(=S)N1CCC1)c1ccccn1 ?
FN deposit inh: inactive; HIV Env fusion: inactive; EWS-Fli block: inactive; PAX8 reporter: 94; PGC1a acetyl inh: inactive; FGF22 binding: inactive

Results for Cc1ccc(S(=O)(=O)Nc2ccc3c(c2)C(=O)N([C@H](C)CO)C[C@@H](C)[C@@H](CN(C)Cc2ccc(C(F)(F)F)cc2)OCCCC[C@@H](C)O3)cc1 ?
FN deposit inh: inactive; HIV Env fusion: 68.5[16.7 µM]; EWS-Fli block: inactive; PAX8 reporter: 87.4; PGC1a acetyl inh: inactive; FGF22 binding: inactive

What do the screens show for `O=C(NC1CCCCCC1)C1c2ccccc2C(=O)N1Cc1cccs1` (centres undefined)?
FN deposit inh: inactive; EWS-Fli block: inactive; PAX8 reporter: 91.3; FGF22 binding: inactive

Results for O=C(N/N=C/c1ccc(F)cc1)c1cc(-c2ccccn2)nc2ccccc12 ?
HIV Env fusion: inactive; EWS-Fli block: inactive; PAX8 reporter: inactive; PGC1a acetyl inh: inactive; FGF22 binding: inactive

How did C[C@@H]1CN([C@H](C)CO)C(=O)c2cc(NC(=O)Nc3cccc4ccccc34)ccc2O[C@@H](C)CCCCO[C@H]1CN(C)Cc1ccccc1 do in these assays?
FN deposit inh: inactive; HIV Env fusion: inactive; EWS-Fli block: 74; PAX8 reporter: inactive; PGC1a acetyl inh: inactive; FGF22 binding: inactive

What do the screens show for `Cc1ccc2c(c1C)-c1c(ccc(C)c1C)C(=O)C2=O`?
FN deposit inh: inactive; HIV Env fusion: inactive; EWS-Fli block: 59; PAX8 reporter: 93; PGC1a acetyl inh: inactive; FGF22 binding: inactive

How did COc1cccc(Oc2ccc(N/C=C/C(=O)C(C)(C)C)cc2)c1 do in these assays?
FN deposit inh: inactive; HIV Env fusion: inactive; EWS-Fli block: inactive; PAX8 reporter: inactive; PGC1a acetyl inh: inactive; FGF22 binding: 44

Results for C=CCn1c(SCc2ccc(Cl)cc2)nc2cc(C(=O)N3CCC(C(N)=O)CC3)ccc2c1=O ?
FN deposit inh: inactive; HIV Env fusion: inactive; EWS-Fli block: inactive; PAX8 reporter: inactive; PGC1a acetyl inh: inactive; FGF22 binding: 21

Results for COc1ccc(-c2ccc3c(c2)O[C@H](CN(C)C)[C@H](C)CN([C@@H](C)CO)S3(=O)=O)cc1 ?
FN deposit inh: inactive; HIV Env fusion: inactive; EWS-Fli block: inactive; PGC1a acetyl inh: inactive; FGF22 binding: inactive

What do the screens show for `COc1cc(OC)cc(C2=Cc3ccccc3C(CC(C)=O)N2c2ccc(-c3cccs3)cc2)c1` (centres undefined)?
HIV Env fusion: inactive; EWS-Fli block: inactive; PAX8 reporter: 70; FGF22 binding: inactive

What do the screens show for `O=C(O)COc1ccc(NC(=O)c2cccs2)cc1`?
EWS-Fli block: inactive; PGC1a acetyl inh: inactive; FGF22 binding: inactive

How did O=C(N/N=C/C=C\c1ccco1)c1cccs1 do in these assays?
FN deposit inh: inactive; HIV Env fusion: inactive; EWS-Fli block: inactive; PAX8 reporter: inactive; PGC1a acetyl inh: inactive; FGF22 binding: 44

Results for C=CCN=C1NN=C(c2cc(C)n(CCOC)c2C)CS1 ?
FN deposit inh: inactive; HIV Env fusion: 75; EWS-Fli block: 85; PAX8 reporter: inactive; FGF22 binding: inactive

How did O=C(C[C@H]1CC[C@H](NC(=O)Nc2cc(F)ccc2F)[C@H](CO)O1)NCCCN1CCOCC1 do in these assays?
FN deposit inh: inactive; HIV Env fusion: inactive; EWS-Fli block: inactive; PAX8 reporter: inactive; PGC1a acetyl inh: inactive; FGF22 binding: inactive

How did CC(C)NC(=O)N1C[C@H]2[C@@H](c3ccccc31)[C@H](CO)N2C(=O)c1ccc(F)cc1 do in these assays?
EWS-Fli block: inactive; PAX8 reporter: inactive; PGC1a acetyl inh: inactive; FGF22 binding: inactive

How did Cc1cccc(NC(=O)NC(C)C(c2ccccc2)N2CCN(C)CC2)c1 (centres undefined) do in these assays?
HIV Env fusion: inactive; EWS-Fli block: inactive; PAX8 reporter: inactive; FGF22 binding: 43

What do the screens show for `O=C(C1CC1)N1[C@@H]2CN(S(=O)(=O)c3ccccc3)c3ccccc3[C@@H]2[C@@H]1CO`?
FN deposit inh: inactive; EWS-Fli block: inactive; PAX8 reporter: inactive; PGC1a acetyl inh: inactive; FGF22 binding: inactive

What do the screens show for `CCc1ccccc1NC(=O)CCN1C(=O)C2C3CCC(C3)C2C1=O` (centres undefined)?
FN deposit inh: inactive; HIV Env fusion: inactive; EWS-Fli block: inactive; PAX8 reporter: inactive; FGF22 binding: 43.8

What do the screens show for `CC1=NC(=O)C(N=Nc2ccccc2)N1c1ccccc1` (centres undefined)?
PGC1a acetyl inh: inactive
